# Assay results reported in ChEMBL document CHEMBL1124897, “(1-Pyrenylmethyl)amino alcohols, a new class of antitumor DNA intercalators. Discovery and initial amine side chain structure-activity studies” (1990).
# The source made the active and inactive calls. No cut-off for these calls is given here.
# Legend:
# [1] = test system: P388; experiment: In vivo antitumor activity against murine lymphocytic leukemia P388 measured as lethal dose […]; assay type: functional, Mus musculus; design: unit: mg/kg
# Method in brief: (§1)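 Male CD2-F1 mice (20 ± 3 g) implanted ip with 1 × 10^6 viable P388 cells on day 0. Drug given ip as aqueous suspension or solution in 0.9% NaCl or 5% dextrose on days 1, 5 and 9, dosed per body weight in mg/kg. Several dose levels bracketing the LD20 were tested, six mice per dose. Deaths before the control median day of death were counted as drug toxicity.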
# [2] = test system: P388; experiment: In vivo antitumor activity against murine lymphocytic leukemia P388 measured as optimal dose which is the highest nontoxic dose; assay type: functional, Mus musculus
# [3] = test system: P388; experiment: In vivo antitumor activity against murine lymphocytic leukemia P388, measured as percent increase in life span; assay type: functional, organism-based; settings: Mus musculus
# Method in brief: (§2)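 Male CD2-F1 mice (20 ± 3 g) implanted ip with 1 × 10^6 viable P388 cells on day 0. Compound given ip as aqueous suspension or solution in 0.9% NaCl or 5% dextrose on days 1, 5 and 9, dosed per mg/kg body weight. Several doses bracketing LD20 were tested, six mice per dose. %ILS was calculated from median day of death of treated versus control mice. Values are optimal from at least two experiments.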
# [4] = test system: P388; experiment: In vivo antitumor activity against murine lymphocytic leukemia P388 measured as percent increase in life span; assay type: functional, Mus musculus; method in brief: as §1
# [5] = test system: P388; experiment: In vivo antitumor activity against murine lymphocytic leukemia P388 measured as optimal dose; assay type: functional, Mus musculus; method in brief: as §2
Compound,LD20 [1],Optimal dose [2] [mg/kg],ILS [3],ILS [4] [%],Optimal dose [5] [mg/kg]
C=CCNCc1ccc2ccc3cccc4ccc1c2c34.Cl,369,550,inactive,,
Cl.c1ccc(CCNCc2ccc3ccc4cccc5ccc2c3c45)cc1,335,335,inactive,,
CC(C)(CO)CCCNCc1ccc2ccc3cccc4ccc1c2c34.Cl,215,215,inactive,,
Cl.NCc1ccc2ccc3cccc4ccc1c2c34,130,194,inactive,,
CCC(C)C(CO)NCc1ccc2ccc3cccc4ccc1c2c34.Cl (stereo unspecified),675,675,inactive,,
CN(CCCN)CCCNCc1ccc2ccc3cccc4ccc1c2c34.Cl,23,,,20,23
CC(C)(O)CNCc1ccc2ccc3cccc4ccc1c2c34.Cl,220,,inactive,,330
CC(CO)(CO)NCc1ccc2ccc3cccc4ccc1c2c34.Cl,300,,,125,300
Cl.OCCCNCc1ccc2ccc3cccc4ccc1c2c34,120,120,,20,
Cl.c1ccc(NCCNCc2ccc3ccc4cccc5ccc2c3c45)cc1,300,200,inactive,,
Cl.OCC(O)C(CO)NCc1ccc2ccc3cccc4ccc1c2c34 (stereo unspecified),140,,,25,125
Cl.c1ccc(CCCCNCc2ccc3ccc4cccc5ccc2c3c45)cc1,130,88,inactive,,
Cl.OCCNCc1ccc2ccc3cccc4ccc1c2c34,220,,,31,221
CC1(NCc2ccc3ccc4cccc5ccc2c3c45)COC(C)(C)OC1.Cl,675,675,inactive,,
Cl.c1ccc(CNCc2ccc3ccc4cccc5ccc2c3c45)cc1,600,900,inactive,,
CC(O)CCNCc1ccc2ccc3cccc4ccc1c2c34.Cl (stereo unspecified),168,168,inactive,,
CC(O)CNCCNCc1ccc2ccc3cccc4ccc1c2c34.Cl (stereo unspecified),150,150,inactive,,
CC(C)CC(CO)NCc1ccc2ccc3cccc4ccc1c2c34.Cl (stereo unspecified),675,1012,inactive,,
Cl.NCCCCNCc1ccc2ccc3cccc4ccc1c2c34,28,19,inactive,,
Cl.OCC(NCc1ccc2ccc3cccc4ccc1c2c34)c1ccccc1 (stereo unspecified),675,675,inactive,,
NCCCCCCNCc1ccc2ccc3cccc4ccc1c2c34,75,75,inactive,,
Cl.NCCCCCNCc1ccc2ccc3cccc4ccc1c2c34,20,116,inactive,,
CCC(O)CNCc1ccc2ccc3cccc4ccc1c2c34.Cl (stereo unspecified),225,225,inactive,,
Cl.OCCN(CCO)Cc1ccc2ccc3cccc4ccc1c2c34,225,225,inactive,,
CCCNCc1ccc2ccc3cccc4ccc1c2c34.Cl,150,225,inactive,,

Compound,LD20 [1],Optimal dose [2] [mg/kg],ILS [3],ILS [4] [%],Optimal dose [5] [mg/kg]
Cl.OCCCCCNCc1ccc2ccc3cccc4ccc1c2c34,196,131,inactive,,
CN(CCO)Cc1ccc2ccc3cccc4ccc1c2c34.Cl,366,365,inactive,,
Cl.N#CCCNCc1ccc2ccc3cccc4ccc1c2c34,300,300,inactive,,
Cl.NCCCN1CCN(CCCNCc2ccc3ccc4cccc5ccc2c3c45)CC1,37,37,,,
COCCNCc1ccc2ccc3cccc4ccc1c2c34.Cl,200,133,inactive,,
Cl.OCC(NCc1ccc2ccc3cccc4ccc1c2c34)C(O)c1ccccc1 (stereo unspecified),675,1013,inactive,,
CCCCCC(CO)(CO)NCc1ccc2ccc3cccc4ccc1c2c34.Cl,675,675,inactive,,
CC(CO)(CO)NCCCc1ccc2ccc3cccc4ccc1c2c34.Cl,67.5,100,inactive,,
CC1(C)OC[C@@H](O)[C@H](NCc2ccc3ccc4cccc5ccc2c3c45)CO1,675,1013,inactive,,
Cl.OCCNCCNCc1ccc2ccc3cccc4ccc1c2c34,200,134,inactive,,
Cl.c1cc2ccc3ccc(CNCCCNC4CCCCC4)c4ccc(c1)c2c34,134,200,inactive,,
CCN(CC)CCNCc1ccc2ccc3cccc4ccc1c2c34.Cl,120,180,inactive,,
Cl.c1ccc(CCCNCc2ccc3ccc4cccc5ccc2c3c45)cc1,300,300,inactive,,
Cl.Clc1ccc(CNCc2ccc3ccc4cccc5ccc2c3c45)cc1Cl,400,900,inactive,,
CC(C)OCCCNCc1ccc2ccc3cccc4ccc1c2c34.Cl,180,120,inactive,,
Cl.OCCCCNCc1ccc2ccc3cccc4ccc1c2c34,208,139,inactive,,
CCC(COC(C)=O)(COC(C)=O)NCc1ccc2ccc3cccc4ccc1c2c34,675,303,,40,
CN(C)CCCNCc1ccc2ccc3cccc4ccc1c2c34.Cl,85,127,inactive,,
Cl.OC(CNCc1ccc2ccc3cccc4ccc1c2c34)c1ccccc1 (stereo unspecified),450,450,inactive,,
CCN(CC)Cc1ccc2ccc3cccc4ccc1c2c34.Cl,452,452,inactive,,
Cl.OCCN(CCO)CCCNCc1ccc2ccc3cccc4ccc1c2c34,96,64,inactive,,
CC(=O)OCC(C)(COC(C)=O)NCc1ccc2ccc3cccc4ccc1c2c34,300,300,,65,
CCN(CC)CCCC(C)NCc1ccc2ccc3cccc4ccc1c2c34.Cl (stereo unspecified),100,150,inactive,,
CC(NCc1ccc2ccc3cccc4ccc1c2c34)C(O)c1ccccc1.Cl (stereo unspecified),450,675,inactive,,
